Compounds with a hit are over-represented: about 5.5% of the library has one in this group of screens.
WT yeast gro inh = growth inhibition of WT yeast, mitochondrial fusion screen. mitochondrial fusion phenotypic screen, WT strain. inhibition, % at 10 µM. actives 2.1% (n = 190,000). AID 1362; in the data active = inhibition above about 58%; tested in S. cerevisiae
KCC2 mod = KCC2 (human) Cl- transport modulation | Q9H2X9 | KCC2 cells, thallium flux FluoZin-2 fluorescence | B-score of Tl+ flux slope (higher = more flux/activation; lower = inhibition) at 10 µM | actives 2.2% (n = 190,000);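 active = thallium flux slope and its plate-corrected score both differing from the plate sample mean at a set confidence after two filtering rounds, in either direction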;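 note: slope of fluorescence scaled to starting intensity during 10 to 20 s after thallium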
RAM network inh = inhibitors of the yeast RAM network. S. cerevisiae dse1pr::URA3 reporter, 5-FOA growth OD615, 2 d; analog-sensitive cbk1-as2 kinase mutant strain. inhibition, % at 50 µM. actives 1.8% (n = 190,000);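 active = inhibition above a set limit, 3 SD over mean compound inhibition, cut at about 8.4% in these data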;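 note: 0% = DMSO-only wells with no growth and 100% = 10 µM 1-NA-PP1 full growth; inhibition rescues growth on 5-FOA so higher OD means more RAM inhibition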
Yeast lifespan up = yeast lifespan extension | S. cerevisiae growth with nicotinamide, OD615; deaD strain in restrictive glucose medium | inhibition of the nicotinamide effect, % at 10 µM | actives 0.68% (n = 130,000) | AID 775;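 active = inhibition above a set limit, placed 3 SD over the median of all compounds, cut at about 26% in these data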;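 note: 0% = nicotinamide-treated wells and 100% = cells grown without nicotinamide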
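Material: Modified budding yeast, DeaD strain | Medium: Restrictive glucose medium | Probe or stimulus: 1.5 mM nicotinamide | Dosing: Single dose 10 µM compound, 0.25% DMSO | Times: 48 h at 30 °C | Technique: OD615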
Yeast growth inh = reduces growth of yeast BB579 in restrictive medium | inhibition, % at 10 µM | actives 0.51% (n = 140,000) | S. cerevisiae BB579 growth, OD615, 48 h;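 active = inhibition above a set limit, 3 SD over the mean compound inhibition, cut at about 44% in these data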
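test system = yeast BB579 (DeaD) | buffer or medium = restrictive CSMM-D medium | doses = single compound dose of 10 µM, 0.25% DMSO final | times = 4 h preincubation and 48 h exposure at 30 °C | technique = culture absorbance at 615 nm | benchmarks = amphotericin B 10 µg/mL, positive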
RAM 5-FOA = restores 5-FOA growth of efflux-deficient yeast; 1,200 tested, under 10 active; shares compounds with RAM network inh; S. cerevisiae efflux-deficient reporter strain, 5-FOA growth OD615, 2 days; max inhibition, %; call rule not given here;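 note: plate controls were vehicle for no effect and reference inhibitor for full effect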
The depositor's hits bear a star; · = no result given.

SMILES	WT yeast gro inh	KCC2 mod	RAM network inh	Yeast lifespan up	Yeast growth inh	RAM 5-FOA
O=[N+]([O-])c1ccc(C=Nc2ccc(Cl)c([N+](=O)[O-])c2)s1	14	0.33	-1	·	·	·
Cc1ccc(N2N=C(c3ccc(F)cc3)CC2c2ccco2)cc1 (stereo not drawn)	39	0.7	12*	·	·	4
CC(C)=CCc1c2c(c3occ(-c4ccc(O)cc4)c(=O)c3c1O)C=CC(C)(C)O2	54	0.67	17*	·	·	4
Cc1ccc(OCc2nnc(SCC(=O)Nc3ccc4c(c3)OCCO4)n2Cc2ccco2)cc1	5	-1.8	12*	-5	-35	1
CCCN(CCC)c1nc2ccccc2nc1C(C#N)C(=O)OC(C)COC (stereo not drawn)	68*	-0.91	13*	14	-19	2
O=C(c1ccccc1)c1sc(N2CCCCCC2)nc1-c1ccccc1	6	0.96	12*	2	-58	4
Cc1ccccc1-c1nnn(CC(=O)Nc2ccc3c(c2)OCCO3)n1	6	-0.78	12*	·	·	4
CCCCCCOC(=O)c1ccc(NC(=O)c2cc(OC)c(OC)c(OC)c2Br)cc1	32	0.62	11*	1	-22	4
Cc1cc(OCc2nnc(SCC(=O)OC3CCCCC3)o2)ccc1Cl	9	·	12*	7	-40	2
O=S(=O)(Nc1nc2ccccc2nc1Nc1ccc2c(c1)OCCO2)c1cccs1	32	-2.9	12*	-7	-69	1
CCOC(=O)c1ccc(NC(=O)CN(Cc2ccc(Cl)cc2)S(C)(=O)=O)cc1	8	·	3	-3	-37	·
Cc1ccc(NC(=O)CNC(=O)c2cccs2)cc1S(=O)(=O)Nc1ccc(Cl)cc1	-1	-1.2	12*	-1	-25	2
COc1ccc(-c2nc3ccccc3c(=O)n2CCOc2cccc(C)c2C)cc1	-1	0.67	16*	2	-20	5
O=C(NC(=S)N1CCOCC1)C12CC3CCC(CC(C3)C1)C2	-6	2.6	0	8	5	·
C=CCNC(=S)N/N=C/c1ccc(N(CC)Cc2ccccc2)cc1	69*	0.31	15*	-1	-13	3
CC(C)CCNC(=O)CCc1nnc(Cc2c[nH]c3ccccc23)o1	1	-1.3	0	·	·	·
CN1CCN(C(=O)C(N)Cc2ccccc2)CC1 (stereo not drawn)	-5	0.71	-2	·	·	·
O=C(c1ccccc1)N(Cc1cccnc1)C1(C(=O)Nc2ccccc2)CCCCC1	-3	0.15	16*	-2	-22	3
O=C(Nc1ccccc1C(=O)O)c1ccc(NC(=O)c2ccc(Br)o2)cc1	12	-1.4	4	-2	-8	·
CC(C)COc1ncnc2c1sc1nc3c(cc12)COC(C)(C)C3	·	0.32	·	·	·	·
COc1cc(CNn2c(C)n[nH]c2=S)cc(Cl)c1OCc1ccccc1	5	-0.018	13*	-2	-26	2
Cc1cccc(CSC2=CS(=O)(=O)c3ccccc3N2)c1	-6	-3.2	2	-14	-5	·
O=C(NCc1ccc(Cl)cc1)C(=O)Nc1nccs1	19	-0.22	3	·	·	·
COc1cc(-c2nc(-c3cccc(C(F)(F)F)c3)no2)cc(OC)c1OC	22	1.4	12*	-1	-48	1
Cc1ccc(/C=C2\C(=O)ON=C2c2ccccc2)o1	20	-0.65	1	·	·	·
SMILES	WT yeast gro inh	KCC2 mod	RAM network inh	Yeast lifespan up	Yeast growth inh	RAM 5-FOA
Cc1oc2ccc(OC(=O)COc3c(F)c(F)c(F)c(F)c3F)cc2c1C(=O)OC(C)C	5	-0.017	13*	4	-26	2
CCC(=O)N1CCN(c2ccc(Cl)cc2NC(=O)Cc2ccc(Cl)cc2)CC1	21	-1.4	3	-6	-41	·
CCNc1nc(OC)nc(Oc2ccc(C(=O)OC)cc2)n1	-12	-0.38	1	-8	-34	·
CC(C)CC(c1nnnn1C1CCCCC1)N1CCN(c2ncccn2)CC1 (stereo not drawn)	42	0.64	-1	-4	-8	·
Cc1cccc(C(=O)Nc2cccc(-c3ccc4nncn4n3)c2)c1	-12	-0.79	2	·	·	·
CN(C)/C=N/NC(=O)c1ccccc1	-6	-0.11	0	·	·	·

Screens from PubChem.
